Legend:
Assay type in all cases: functional
MDA-MB-435 = assay: Growth inhibition of human MDA-MB-435 cells at 10^-5 M after 48 hrs by Sulforhodamine B assay relative to control; conditions: MDA-MB-435, 48 h, read-out: GI
Outline: (§1)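 Single-dose screen at 10⁻⁵ M. Cells are preincubated 24 h at 37 °C in 5% CO2, then exposed to the compound, diluted from a DMSO stock into medium with gentamicin, for 48 h. Adherent cells are fixed with cold TCA (final 10%) and suspension cells with TCA (final 16%). Cells are stained with 0.4% SRB in 1% acetic acid and bound dye is read at 515 nm. Percent growth inhibition is taken against control wells and time-zero plates.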

SF-539 = assay: Growth inhibition of human SF539 cells at 10^-5 M after 48 hrs by Sulforhodamine B assay relative to control; conditions: SF-539, 48 h, read-out: GI
Outline: (§2)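 Single-dose primary screen at 10⁻⁵ M across 49 lines. Cells were plated 24 h beforehand, with a TCA-fixed time-zero plate, then exposed 48 h at 37 °C, 5% CO2. Cells were fixed with cold TCA, stained with SRB and read at 515 nm. Percent growth was calculated against time-zero and untreated-control absorbances.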

OVCAR-8 = assay: Growth inhibition of human OVCAR8 cells at 10^-5 M after 48 hrs by Sulforhodamine B assay relative to control; conditions: OVCAR-8, 48 h, read-out: GI; outline: as §2
Hs-578T = assay: Growth inhibition of human Hs578T cells at 10^-5 M after 48 hrs by Sulforhodamine B assay relative to control; conditions: read-out: GI; outline: as §1
IGROV-1 = assay: Growth inhibition of human IGROV1 cells at 10^-5 M after 48 hrs by Sulforhodamine B assay relative to control; conditions: IGROV-1, 48 h, read-out: GI; outline: as §1
MDA-MB-231 = assay: Growth inhibition of human MDA-MB-231 cells at 10^-5 M after 48 hrs by Sulforhodamine B assay relative to control; conditions: MDA-MB-231, 48 h, read-out: GI; outline: as §1
A549 = assay: Growth inhibition of human A549/ATCC cells at 10^-5 M after 48 hrs by Sulforhodamine B assay relative to control; conditions: A549, 48 h, read-out: GI; outline: as §1
NCI-H322M = assay: Growth inhibition of human NCI-H322M cells at 10^-5 M after 48 hrs by Sulforhodamine B assay relative to control; conditions: read-out: GI; outline: as §2
T47D = assay: Growth inhibition of human T47D cells at 10^-5 M after 48 hrs by Sulforhodamine B assay relative to control; conditions: read-out: GI
Outline: (§3)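 Single-dose stage: compound tested at 10⁻⁵ M in the 49-cell-line panel. Cells grew 24 h at 37 °C, 5% CO₂ before drug addition. Drug stock was in DMSO at 400-fold, diluted in medium with gentamicin. After 48 h exposure, adherent cells were fixed with cold TCA (10% final) and stained with 0.4% SRB in 1% acetic acid. Dye was solubilized in 10 mM Tris, read at 515 nm. Growth percentage was taken relative to untreated control and time-zero plates.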

OVCAR-4 = assay: Growth inhibition of human OVCAR4 cells at 10^-5 M after 48 hrs by Sulforhodamine B assay relative to control; conditions: OVCAR-4, 48 h, read-out: GI; outline: as §2
MCF7 = assay: Growth inhibition of human MCF7 cells at 10^-5 M after 48 hrs by Sulforhodamine B assay relative to control; conditions: MCF7, 48 h, read-out: GI; outline: as §1
ACHN = assay: Growth inhibition of human ACHN cells at 10^-5 M after 48 hrs by Sulforhodamine B assay relative to control; conditions: read-out: GI; outline: as §1
[1] = Growth inhibition of human NCI-ADR-RES cells at 10^-5 M after 48 hrs by Sulforhodamine B assay relative to control; conditions: read-out: GI; outline: as §2
U-251 = assay: Growth inhibition of human U251 cells at 10^-5 M after 48 hrs by Sulforhodamine B assay relative to control; conditions: U-251, 48 h, read-out: GI; outline: as §3
LOX IMVI = assay: Growth inhibition of human LOXIMVI cells at 10^-5 M after 48 hrs by Sulforhodamine B assay relative to control; conditions: read-out: GI; outline: as §1
NCI-H460 = assay: Growth inhibition of human NCI-H460 cells at 10^-5 M after 48 hrs by Sulforhodamine B assay relative to control; conditions: NCI-H460, 48 h, read-out: GI; outline: as §2
NCI-H23 = assay: Growth inhibition of human NCI-H23 cells at 10^-5 M after 48 hrs by Sulforhodamine B assay relative to control; conditions: NCI-H23, 48 h, read-out: GI; outline: as §2
UO-31 = assay: Growth inhibition of human UO31 cells at 10^-5 M after 48 hrs by Sulforhodamine B assay relative to control; conditions: UO-31, 48 h, read-out: GI; outline: as §3
SN12C = assay: Growth inhibition of human SN12C cells at 10^-5 M after 48 hrs by Sulforhodamine B assay relative to control; conditions: read-out: GI; outline: as §2

Row | SMILES | inhibition of growth at 10 µM (MDA-MB-435) [%] | inhibition of growth at 10 µM (SF-539) [%] | inhibition of growth at 10 µM (OVCAR-8) [%] | inhibition of growth at 10 µM (Hs-578T) [%] | inhibition of growth at 10 µM (IGROV-1) [%] | inhibition of growth at 10 µM (MDA-MB-231) [%] | inhibition of growth at 10 µM (A549) [%] | inhibition of growth at 10 µM (NCI-H322M) [%] | inhibition of growth at 10 µM (T47D) [%] | inhibition of growth at 10 µM (OVCAR-4) [%] | inhibition of growth at 10 µM (MCF7) [%] | inhibition of growth at 10 µM (ACHN) [%] | inhibition of growth at 10 µM [1] [%] | inhibition of growth at 10 µM (U-251) [%] | inhibition of growth at 10 µM (LOX IMVI) [%] | inhibition of growth at 10 µM (NCI-H460) [%] | inhibition of growth at 10 µM (NCI-H23) [%] | inhibition of growth at 10 µM (UO-31) [%] | inhibition of growth at 10 µM (SN12C) [%]
1 | Clc1nc(-c2ccncc2)nc2sc3c(c12)CCCCCC3 | 3.14 | 6.69 | -1.87 | 6.64 | 7.04 | -6.99 | -3.56 | 3.46 | 6.79 | 14.8 | 3.18 | -0.47 | -6.46 | -0.32 | 5.4 | -2.59 | 3.14 | 13.9 | 4.53
2 | c1ccc(N2CCN(c3nc(-c4ccncc4)nc4sc5c(c34)CCCCCC5)CC2)cc1 | 2.52 | 1.14 | 8.55 | -12.9 | 0.86 | 2.4 | -0.56 | -2.96 | 11.7 | 0.34 | 2.49 | 7.05 | 5.34 | 0.24 | 0 | -6.17 | 1.33 | 16.1 | -12.2
3 | c1cc(-c2nc(N3CCOCC3)c3c4c(sc3n2)CCCCCC4)ccn1 | 0.03 | 15.8 | 15.3 | -13.3 | 1.53 | 28.1 | 24.9 | -14.3 | 19.2 | 22.7 | 28.5 | 17.1 | 18.7 | 21.9 | 11.6 | 8.02 | 8.29 | 38.7 | 19.3
4 | c1ccc(N2CCN(c3nc(-c4ccccn4)nc4sc5c(c34)CCCCCC5)CC2)cc1 | 34.2 | 12.6 | 44.5 | 6.17 | 62.9 | 22.4 | 68.2 | 17.7 | 57.6 | 44 | 89.2 | 56.1 | 57.5 | 37.1 | 42.2 | 46 | 37 | 55.8 | 28.9
